Results as given in ChEMBL document CHEMBL4229342, “Synthesis of novel proxyphylline derivatives with dual Anti-Candida albicans and anticancer activity” (Eur J Med Chem, 2018).
≈ marks a conversion by molar mass, not a printed value.

Experiments:
[1] = test system: CCRF-CEM; assay: Antiproliferative activity against human CCRF-CEM cells assessed as cell viability at 25 uM after 72 hrs by MTT assay; assay type: functional; conditions: read-out: Activity
Method in brief: (§1)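 MTT viability assay in CCRF-CEM and MCF-7 cells after 72 h exposure at 25, 50, 100 and 200 µM. Results are relative to control cells without inhibitor in 0.5% DMSO. Done in triplicate; values are means ± SD of three independent experiments.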

[2] = test system: CCRF-CEM; assay: Antiproliferative activity against human CCRF-CEM cells assessed as cell viability at 50 uM after 72 hrs by MTT assay; assay type: functional; conditions: read-out: Activity; method in brief: as §1
[3] = test system: CCRF-CEM; assay: Antiproliferative activity against human CCRF-CEM cells assessed as cell viability at 100 uM after 72 hrs by MTT assay; assay type: functional; conditions: read-out: Activity; method in brief: as §1
[4] = test system: CCRF-CEM; assay: Antiproliferative activity against human CCRF-CEM cells assessed as cell viability at 200 uM after 72 hrs by MTT assay; assay type: functional; conditions: read-out: Activity; method in brief: as §1
[5] = test system: MCF7; assay: Antiproliferative activity against human MCF7 cells assessed as cell viability at 25 uM after 72 hrs by MTT assay; assay type: functional; conditions: MCF7, 72 h, read-out: Activity; method in brief: as §1
[6] = test system: MCF7; assay: Antiproliferative activity against human MCF7 cells assessed as cell viability at 50 uM after 72 hrs by MTT assay; assay type: functional; conditions: MCF7, 72 h, read-out: Activity; method in brief: as §1
[7] = test system: MCF7; assay: Antiproliferative activity against human MCF7 cells assessed as cell viability at 100 uM after 72 hrs by MTT assay; assay type: functional; conditions: MCF7, 72 h, read-out: Activity; method in brief: as §1
[8] = test system: MCF7; assay: Antiproliferative activity against human MCF7 cells assessed as cell viability at 200 uM after 72 hrs by MTT assay; assay type: functional; conditions: MCF7, 72 h, read-out: Activity; method in brief: as §1
[9] = test system: MCF7; assay: Antiproliferative activity against human MCF7 cells after 72 hrs by MTT assay; assay type: functional, cell-based; conditions: MCF7, 72 h
Method in brief: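 EC50 was derived from a repeat 72 h MTT assay in CCRF-CEM or MCF-7 cells. It is the concentration killing 50% of tumour cells compared with control cells incubated without inhibitor in 0.5% DMSO.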

[10] = test system: Candida albicans; assay: Growth inhibition of Candida albicans ATCC 90028 at 16 ug/ml incubated for 18 hrs at 35 degC by broth microdilution method relative to control; assay type: functional; conditions: ATCC 90028, 18 h, read-out: GI
[11] = test system: Candida albicans; assay: Growth inhibition of Candida albicans ATCC 90028 at 16 ug/ml incubated for 48 hrs at 35 degC by broth microdilution method relative to control; assay type: functional; conditions: ATCC 90028, 48 h, read-out: GI
[12] = test system: Candida albicans; assay: Growth inhibition of Candida albicans ATCC 90028 at 8 ug/ml incubated for 18 hrs at 35 degC by broth microdilution method relative to control; assay type: functional; conditions: ATCC 90028, 18 h, read-out: GI
[13] = test system: Candida albicans; assay: Growth inhibition of Candida albicans ATCC 90028 at 8 ug/ml incubated for 48 hrs at 35 degC by broth microdilution method relative to control; assay type: functional; conditions: ATCC 90028, 48 h, read-out: GI
[14] = test system: Candida albicans; assay: Growth inhibition of Candida albicans ATCC 90028 at 4 ug/ml incubated for 18 hrs at 35 degC by broth microdilution method relative to control; assay type: functional; conditions: ATCC 90028, 18 h, read-out: GI
[15] = test system: Candida albicans; assay: Growth inhibition of Candida albicans ATCC 90028 at 8 ug/ml incubated for 4 hrs at 35 degC by broth microdilution method relative to control; assay type: functional; conditions: ATCC 90028, 4 h, read-out: GI
[16] = test system: Candida albicans; assay: Growth inhibition of Candida albicans ATCC 90028 at 2 ug/ml incubated for 18 hrs at 35 degC by broth microdilution method relative to control; assay type: functional; conditions: ATCC 90028, 18 h, read-out: GI
[17] = test system: Candida albicans; assay: Growth inhibition of Candida albicans ATCC 90028 at 2 ug/ml incubated for 4 hrs at 35 degC by broth microdilution method relative to control; assay type: functional; conditions: ATCC 90028, 4 h, read-out: GI
[18] = test system: Candida albicans; assay: Growth inhibition of Candida albicans ATCC 90028 at 1 ug/ml incubated for 18 hrs at 35 degC by broth microdilution method relative to control; assay type: functional; conditions: ATCC 90028, 18 h, read-out: GI
[19] = test system: Candida albicans; assay: Growth inhibition of Candida albicans ATCC 90028 at 1 ug/ml incubated for 4 hrs at 35 degC by broth microdilution method relative to control; assay type: functional; conditions: ATCC 90028, 4 h, read-out: GI
[20] = test system: Candida albicans; assay: Growth inhibition of Candida albicans ATCC 90028 at 0.5 ug/ml incubated for 4 hrs at 35 degC by broth microdilution method relative to control; assay type: functional; conditions: ATCC 90028, 4 h, read-out: GI
[21] = test system: Candida albicans; assay: Growth inhibition of Candida albicans ATCC 90028 at 0.25 ug/ml incubated for 4 hrs at 35 degC by broth microdilution method relative to control; assay type: functional; conditions: ATCC 90028, 4 h, read-out: GI
[22] = test system: Candida albicans; assay: Growth inhibition of Candida albicans ATCC 90028 at 0.125 ug/ml incubated for 18 hrs at 35 degC by broth microdilution method relative to control; assay type: functional; conditions: ATCC 90028, 18 h, read-out: GI
[23] = test system: Candida albicans; assay: Growth inhibition of Candida albicans ATCC 90028 at 0.125 ug/ml incubated for 4 hrs at 35 degC by broth microdilution method relative to control; assay type: functional; conditions: ATCC 90028, 4 h, read-out: GI
[24] = test system: Candida albicans; assay: Growth inhibition of Candida albicans ATCC 90028 at 0.0625 ug/ml incubated for 18 hrs at 35 degC by broth microdilution method relative to control; assay type: functional; conditions: ATCC 90028, 18 h, read-out: GI
[25] = test system: Candida albicans; assay: Growth inhibition of Candida albicans ATCC 90028 at 0.0625 ug/ml incubated for 4 hrs at 35 degC by broth microdilution method relative to control; assay type: functional; conditions: ATCC 90028, 4 h, read-out: GI
[26] = test system: Candida albicans; assay: Growth inhibition of Candida albicans ATCC 90028 at 0.0313 ug/ml incubated for 18 hrs at 35 degC by broth microdilution method relative to control; assay type: functional; conditions: ATCC 90028, 18 h, read-out: GI
[27] = test system: Candida albicans; assay: Growth inhibition of Candida albicans ATCC 90028 at 0.0313 ug/ml incubated for 4 hrs at 35 degC by broth microdilution method relative to control; assay type: functional; conditions: ATCC 90028, 4 h, read-out: GI
[28] = test system: Candida albicans; assay: Growth inhibition of Candida albicans ATCC 90028 at 4 uM incubated for 48 hrs at 35 degC by broth microdilution method relative to control; assay type: functional; conditions: ATCC 90028, 48 h
[29] = test system: Candida albicans; assay: Fungicidal activity against Candida albicans ATCC 90028 assessed as drug level causing 3 fold reduction in bacterial count after 48 hrs at 35 degC; assay type: functional; conditions: ATCC 90028, 48 h
[30] = test system: Candida albicans; assay: Antifungal activity against Candida albicans ATCC 90028 assessed as reduction in cell viability at 1022.5 to 0.06 uM after 48 hrs in presence of ergosterol by XTT assay; assay type: functional; conditions: ATCC 90028, 48 h
[31] = Toxicity in Galleria mellonella larvae infected with Candida albicans ATCC 90028 infected with 31 uM compound pre-treated cell suspensions assessed as survival incubated in dark for 144 hrs at 30 degC and measured every 24 hrs; assay type: organism-based; conditions: in vivo
[32] = Toxicity in Galleria mellonella larvae infected with Candida albicans ATCC 90028 infected with 20 uM compound pre-treated cell suspensions assessed as survival incubated in dark for 144 hrs at 30 degC and measured every 24 hrs; assay type: organism-based; conditions: in vivo
[33] = test system: Vero; assay: Cytotoxicity in African green monkey Vero cells up to 64 ug/ml incubated for 3 to 18 hrs by XTT assay; assay type: cell-based; conditions: chlorocebus sabaeus
[34] = test system: Candida albicans; assay: Inhibition of cell adhesion of Candida albicans ATCC 90028 to African green monkey Vero cells at 2 ug/ml relative to untreated control; assay type: functional; conditions: ATCC 90028, Vero
[35] = test system: Candida albicans; assay: Inhibition of cell adhesion of Candida albicans ATCC 90028 to African green monkey Vero cells at 0.0625 ug/ml relative to untreated control; assay type: functional; conditions: ATCC 90028, Vero
[36] = test system: Candida albicans; assay: Inhibition of cell adhesion of Candida albicans ATCC 90028 to African green monkey Vero cells at 16 ug/ml relative to untreated control; assay type: functional; conditions: ATCC 90028, Vero
[37] = test system: Candida albicans; assay: Inhibition of biofilm formation of Candida albicans ATCC 90028 after 48 hrs by XTT assay; assay type: functional, organism-based; conditions: ATCC 90028, 48 h

Q: For CC(CN1c2ccccc2Sc2ccccc21)OC(=O)OC(C)Cn1cnc2c1c(=O)n(C)c(=O)n2C (configuration not stated), which viability at 25 µM [1] is on record?
A: Its viability at 25 µM is 22.1%.

Q: What about the viability at 50 µM [2] of the same compound?
A: Its viability at 50 µM is 7.9%.

Q: And the viability at 100 µM [3]?
A: Its viability at 100 µM is 0%.

Q: And the viability at 200 µM [4]?
A: The viability at 200 µM was 0%.

Q: What about the viability at 25 µM [5] of the same compound?
A: The viability at 25 µM was 58.8%.

Q: And the viability at 50 µM [6]?
A: Its viability at 50 µM is 38.3%.

Q: What about the viability at 100 µM [7] of the same compound?
A: The viability at 100 µM was 27.1%.

Q: And the viability at 200 µM [8]?
A: The viability at 200 µM was 20.8%.

Q: And the EC50 [9]?
A: The EC50 was 80 µM.

Q: What about the inhibition of growth at 16 µg/mL [10] of the same compound?
A: Its inhibition of growth at 16 µg/mL is 100%.

Q: And the inhibition of growth at 16 µg/mL [11]?
A: The inhibition of growth at 16 µg/mL was 100%.

Q: And the inhibition of growth at 8 µg/mL [12]?
A: The inhibition of growth at 8 µg/mL was 100%.

Q: What about the inhibition of growth at 8 µg/mL [13] of the same compound?
A: The inhibition of growth at 8 µg/mL was 100%.

Q: And the inhibition of growth at 4 µg/mL [14]?
A: The inhibition of growth at 4 µg/mL was 100%.

Q: And the inhibition of growth at 8 µg/mL [15]?
A: Its inhibition of growth at 8 µg/mL is 100%.

Q: What about the inhibition of growth at 2 µg/mL [16] of the same compound?
A: The inhibition of growth at 2 µg/mL was 100%.

Q: And the inhibition of growth at 2 µg/mL [17]?
A: Its inhibition of growth at 2 µg/mL is 99.5%.

Q: What about the inhibition of growth at 1 µg/mL [18] of the same compound?
A: Its inhibition of growth at 1 µg/mL is 100%.

Q: What about the inhibition of growth at 1 µg/mL [19] of the same compound?
A: The inhibition of growth at 1 µg/mL was 99.5%.

Q: And the inhibition of growth at 0.5 µg/mL [20]?
A: Its inhibition of growth at 0.5 µg/mL is 99.1%.

Q: What about the inhibition of growth at 0.25 µg/mL [21] of the same compound?
A: Its inhibition of growth at 0.25 µg/mL is 99%.

Q: And the inhibition of growth at 0.125 µg/mL [22]?
A: Its inhibition of growth at 0.125 µg/mL is 99.9%.

Q: What about the inhibition of growth at 0.125 µg/mL [23] of the same compound?
A: Its inhibition of growth at 0.125 µg/mL is 99.1%.

Q: And the inhibition of growth at 0.0625 µg/mL [24]?
A: Its inhibition of growth at 0.0625 µg/mL is 99.7%.

Q: What about the inhibition of growth at 0.0625 µg/mL [25] of the same compound?
A: The inhibition of growth at 0.0625 µg/mL was 99.1%.

Q: What about the inhibition of growth at 0.0313 µg/mL [26] of the same compound?
A: The inhibition of growth at 0.0313 µg/mL was 99.6%.

Q: And the inhibition of growth at 0.0313 µg/mL [27]?
A: Its inhibition of growth at 0.0313 µg/mL is 99.2%.

Q: What about the MIC [28] of the same compound?
A: The MIC was 4 µM (≈ 2.09 µg/mL).

Q: And the MFC [29]?
A: The MFC was 15 µM (≈ 7.82 µg/mL).

Q: What about the MIC [30] of the same compound?
A: Its MIC is 38 µM.

Q: What about the survival at 24 h, 31 µM [31] of the same compound?
A: The survival at 24 h, 31 µM was 90 to 100%.

Q: What about the survival at 24 h, 20 µM [32] of the same compound?
A: Its survival at 24 h, 20 µM is 90 to 100%.

Q: What about the Activity [33] of the same compound?
A: The Activity was “Non-Toxic”.

Q: What about the inhibition at 2 µg/mL [34] of the same compound?
A: The inhibition at 2 µg/mL was 89%.

Q: What about the inhibition at 0.0625 µg/mL [35] of the same compound?
A: Its inhibition at 0.0625 µg/mL is 89%.

Q: What about the inhibition at 16 µg/mL [36] of the same compound?
A: Its inhibition at 16 µg/mL is 100%.

Q: What about the IC50 [37] of the same compound?
A: Its IC50 is 248 µM.
